Laboratory results taken from ChEMBL document CHEMBL1811823, “Quinazolinone linked pyrrolo[2,1-c][1,4]benzodiazepine (PBD) conjugates: Design, synthesis and biological evaluation as potential anticancer agents” (2010).
Activity calls are given as the source filed them. The rule behind the calls is not given here.

Legend:
COLO 205 = assay: Growth inhibition of human COLO205 cells after 48 hrs by SRB assay; type: functional; details: COLO 205, 48 h
Summary of the method: (§1)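 Cells grown in RPMI 1640 with 10% FBS and 2 mM L-glutamine, plated at densities set by doubling time, pre-incubated 24 h at 37 °C/5% CO2. Drug tested at 0.1, 1, 10 and 100 µM in triplicate wells for 48 h continuous exposure. Cells fixed with cold TCA (final 10%) 60 min at 4 °C, stained with 0.4% SRB, dye eluted in 10 mM Tris. Absorbance read at 540 nm (690 nm reference); percent growth calculated relative to control wells.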

HOP-62 = assay: Growth inhibition of human HOP62 cells after 48 hrs by SRB assay; type: functional; details: HOP-62, 48 h; summary of the method: as §1
KB = assay: Growth inhibition of human KB cells after 48 hrs by SRB assay; type: functional; summary of the method: as §1
ZR-75-1 = assay: Growth inhibition of human ZR-75-1 cells after 48 hrs by SRB assay; type: functional; details: ZR-75-1, 48 h
Summary of the method: (§2)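 SRB assay with 48 h continuous exposure. Cells were grown in RPMI 1640 with 10% FBS and 2 mM L-glutamine and preincubated 24 h at 37 °C, 5% CO2. Compounds were tested at four concentrations (0.1, 1, 10, 100) in triplicate wells. Cells were fixed with cold TCA (10% final) for 60 min at 4 °C, stained 20 min with 0.4% SRB in 1% acetic acid, and the dye eluted with 10 mM Tris. A540 was read against a 690 nm reference. Percent growth is relative to control wells on each plate.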

[1] = Growth inhibition of human DWD cells after 48 hrs by SRB assay; type: functional; summary of the method: as §1
Nucleic Acid = assay: Binding affinity to calf thymus DNA assessed as change in melting temperature at 20 uM at pH 7 incubated for 18 hrs at 37 degC by thermal denaturation assay; type: nucleic-acid assay; details: Bos taurus
Summary of the method: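 CT-DNA (100 µM in phosphate) with 20 µM ligand, 1:5 [PBD]/[DNA], in 10 mM sodium phosphate/1 mM Na2EDTA buffer pH 7.00. Ligand added from methanol solution; incubated at 37 °C for 0 or 18 h. A260 monitored while heating 1 °C/min over 40–90 °C. Tm taken from d(A260)/dT maxima; ΔTm = Tm(DNA+PBD) − Tm(DNA alone). Values are means of at least three determinations, corrected for methanol cosolvent.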

[2] = Growth inhibition of human Gurav cells after 48 hrs by SRB assay; type: functional; summary of the method: as §1
A549 = assay: Growth inhibition of human A549 cells after 48 hrs by SRB assay; type: functional; details: A549, 48 h; summary of the method: as §1
PC-3 = assay: Growth inhibition of human PC3 cells after 48 hrs by SRB assay; type: functional; details: PC-3, 48 h; summary of the method: as §1
A2780 = assay: Growth inhibition of human A2780 cells after 48 hrs by SRB assay; type: functional; details: A2780, 48 h; summary of the method: as §1
SiHa = assay: Growth inhibition of human SiHa cells after 48 hrs by SRB assay; type: functional; summary of the method: as §2
MCF7 = assay: Growth inhibition of human MCF7 cells after 48 hrs by SRB assay; type: functional; details: MCF7, 48 h; summary of the method: as §1
A-375 [3] = assay: Cell cycle arrest in human A375 cells assessed as decrease in G2/M phase at 4 uM after 24 hrs by propidium iodide staining based flow cytometry; type: functional; design: scale not given: the % may be the effect or the level left
Summary of the method: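 A375 melanoma cells (DMEM, 10% FCS, 37 °C, 5% CO2) seeded at 5×10^5 per dish and grown 24 h, then exposed to 0–4 µM for 24 h. Harvested with trypsin-EDTA, fixed in ice-cold 70% ethanol, RNase A treated (1 mg/ml, 37 °C, 30 min), stained with propidium iodide and analysed by flow cytometry for phase distribution.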

A-375 [4] = assay: Increase in p53 protein expression in human A375 cells at 4 uM after 24 hrs by Western blot; type: functional, cell-based
Summary of the method: (§3)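 A375 cells (DMEM, 10% FCS, 37 °C, 5% CO2) were treated at 4 µM for 24 h. Lysates were loaded at 30 µg protein/lane on 12% SDS-PAGE and transferred to PVDF. Membranes were blocked 2 h in TBST, incubated with primary antibody overnight at 4 °C (p53 1:100, p27 1:500, NF-κB p65 1:500), then HRP secondary 1 h, with chemiluminescent detection. β-actin was the loading control; untreated and DMSO controls were run.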

A-375 [5] = assay: Inhibition of NF-kappaB signaling in human A375 cells at 4 uM after 24 hrs by Western blot; type: cell-based; summary of the method: as §3
A-375 [6] = assay: Cytotoxicity against human A375 cells assessed as cell viability after 24 hrs by MTT assay; type: functional
Summary of the method: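 A375 cells seeded at 10,000/well, incubated overnight, then treated for 24 h. MTT added at 10% of culture volume for 2 h at 37 °C. Formazan dissolved in 20% SDS/50% DMF overnight at 37 °C; absorbance read at 570 nm against a medium blank. Viability expressed as percent of untreated cells.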

A-375 [7] = assay: Increase in p27 protein expression in human A375 cells at 4 uM after 24 hrs by Western blot; type: functional, cell-based; summary of the method: as §3
A-375 [8] = assay: Decrease in Bcl-2 mRNA expression in human A375 cells at 4 uM after 24 hrs by RT-PCR
A-375 [9] = assay: Increase in cytochrome C release in human A375 cells at 4 uM after 24 hrs by Western blot; type: functional, cell-based
Summary of the method: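 Western blot of A375 cell lysates after 24 h exposure at 4 µM, with 30 µg protein/lane on 12% SDS-PAGE and transfer to PVDF. Probed overnight at 4 °C with anti-cytochrome c (1:500), then HRP secondary and chemiluminescence. β-actin was the loading control; untreated and DMSO-only cells served as controls.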

A-375 [10] = assay: Increase in active caspase-3 protein level in human A375 cells at 4 uM after 24 hrs by Western blot; type: functional, cell-based
Summary of the method: (§4)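 A375 cells were exposed 24 h at 4 µM. Lysates (30 µg/lane) were run on 12% SDS-PAGE and transferred to PVDF, then probed overnight at 4 °C with anti-cleaved caspase-3 (1:200, detects 21 kDa) or anti-PARP (1:2000, detects 113 and 85 kDa). HRP secondary and chemiluminescence were used. β-tubulin was the loading control; untreated and DMSO controls were included.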

A-375 [11] = assay: Increase in active PARP cleavage product (85kDa) level in human A375 cells at 4 uM after 24 hrs by Western blot; type: functional, cell-based; summary of the method: as §4
A-375 [12] = assay: Induction of apoptosis in human A375 cells assessed as sub-G1 phase accumulation at 4 uM after 24 hrs by propidium iodide staining based flow cytometry; type: functional
Summary of the method: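 A375 cells (5×10^5 per 60 mm dish) were grown 24 h, then treated 24 h at 0–4 µM. Cells were harvested with trypsin-EDTA, fixed in ice-cold 70% ethanol for 30 min at 4 °C, treated with RNase A (1 mg/ml) for 30 min at 37 °C, and stained with propidium iodide. Cell-cycle distribution, including the sub-G1 fraction, was measured by flow cytometry. DMSO-exposed cells were the control.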

| GI50 (COLO 205) | GI50 (KB) | ΔTm (Nucleic Acid) | GI50 (A549) | GI50 (PC-3) | GI50 (A2780) | GI50 (MCF7) | SMILES | GI50 (HOP-62) | GI50 (ZR-75-1) | GI50 [1] | GI50 [2] | GI50 (SiHa) | also measured |
| --- | --- | --- | --- | --- | --- | --- | --- | --- | --- | --- | --- | --- | --- |
| 150 nM | 150 nM | 2.2 °C | 130 nM | 170 nM | 140 nM | 150 nM | COc1cc2c(cc1OCCCCCOc1ccc3nc(C)n(-c4ccc(F)cc4)c(=O)c3c1)N=C[C@@H]1CCCN1C2=O | 180 nM | 160 nM | 150 nM | 130 nM | 190 nM |  |
| 170 nM | 150 nM | 2 °C | 170 nM | 170 nM | 150 nM | 120 nM | COc1cc2c(cc1OCCCCOc1ccc3nc(C)n(-c4ccc(I)cc4C)c(=O)c3c1)N=C[C@@H]1CCCN1C2=O | 170 nM | 160 nM | 150 nM | 170 nM | 180 nM |  |
| 170 nM | 160 nM | 2.3 °C | 180 nM | 180 nM | 150 nM | 140 nM | COc1cc2c(cc1OCCCCOc1ccc3nc(C)n(-c4ccc(Cl)cc4Cl)c(=O)c3c1)N=C[C@@H]1CCCN1C2=O | 180 nM | 170 nM | 150 nM | 170 nM | 180 nM |  |
| 130 nM | 150 nM | 2.3 °C | 130 nM | 170 nM | 110 nM | < 100 nM | COc1cc2c(cc1OCCCCCOc1ccc3nc(C)n(-c4ccc(F)c(Cl)c4)c(=O)c3c1)N=C[C@@H]1CCCN1C2=O | 140 nM | 150 nM | 130 nM | < 100 nM | 170 nM | Activity (A-375 [3]): 11.92%; Activity (A-375 [4]): Active; inhibition (A-375 [5]): Active; Activity (A-375 [6]): 58.72%; Activity (A-375 [7]): Active; Decrease in Bcl-2 mRNA expression (A-375 [8]): Active; Activity (A-375 [9]): Active; Activity (A-375 [10]): Active; Activity (A-375 [11]): Active; Activity (A-375 [12]): 24.1% |
| 160 nM | 150 nM | 2.1 °C | 160 nM | 160 nM | 140 nM | 110 nM | COc1cc2c(cc1OCCCCCOc1ccc3nc(C)n(-c4ccc(I)cc4C)c(=O)c3c1)N=C[C@@H]1CCCN1C2=O | 160 nM | 160 nM | 130 nM | 160 nM | 170 nM |  |

The remaining lines, values behind:

| SMILES | GI50 (COLO 205) | GI50 (KB) | ΔTm (Nucleic Acid) | GI50 (A549) | GI50 (PC-3) | GI50 (A2780) | GI50 (MCF7) | GI50 (HOP-62) | GI50 (ZR-75-1) | GI50 [1] | GI50 [2] | GI50 (SiHa) | also measured |
| --- | --- | --- | --- | --- | --- | --- | --- | --- | --- | --- | --- | --- | --- |
| COc1cc2c(cc1OCCCCCOc1ccc(-n3c(/C=C/c4ccccc4)nc4ccccc4c3=O)cc1)N=C[C@@H]1CCCN1C2=O | 2000 nM | 2150 nM | 2 °C | 26200 nM | 1830 nM | 150 nM | 2500 nM | 2310 nM | 150 nM | 170 nM | 1820 nM | 2080 nM |  |
| COc1cc2c(cc1OCCCOc1ccc(-n3c(/C=C/c4ccccc4)nc4ccccc4c3=O)cc1)N=C[C@@H]1CCCN1C2=O | 2120 nM | 1780 nM | 2 °C | 1880 nM | 160 nM | 140 nM | 2030 nM | 2150 nM | 160 nM | 140 nM | 1850 nM | 2000 nM |  |
| COc1cc2c(cc1O)N=C[C@@H]1CCCN1C2=O | 110 nM | 170 nM | 0.7 °C | 160 nM | 200 nM | 140 nM | 170 nM | 150 nM |  |  | 160 nM | 170 nM |  |
| COc1cc2c(cc1OCCCOc1ccc(-n3c(C)nc4ccccc4c3=O)cc1)N=C[C@@H]1CCCN1C2=O | 140 nM | 150 nM | 2 °C | 1480 nM | 130 nM | 100 nM | 1830 nM | 160 nM | 150 nM | 110 nM | 130 nM | 160 nM |  |
| COc1cc2c(cc1OCCCCOc1ccc(-n3c(/C=C/c4ccccc4)nc4ccccc4c3=O)cc1)N=C[C@@H]1CCCN1C2=O | 2230 nM | 2070 nM | 2.3 °C | 2390 nM | 1910 nM | 160 nM |  | 2330 nM | 160 nM | 160 nM | 1930 nM | 2190 nM |  |
| COc1ccc(-n2c(C)nc3ccc(OCCCCCOc4cc5c(cc4OC)C(=O)N4CCC[C@H]4C=N5)cc3c2=O)cc1 | 140 nM | 160 nM | 2.2 °C | 140 nM | 170 nM | 140 nM | < 100 nM | 180 nM | 150 nM | 130 nM | < 100 nM | 180 nM |  |
| COc1cc2c(cc1OCCCCOc1ccc(-n3c(C)nc4ccccc4c3=O)cc1)N=C[C@@H]1CCCN1C2=O | 1810 nM | 1980 nM | 2.1 °C | 1930 nM | 170 nM | 1650 nM | 2300 nM | 1950 nM | 170 nM | 1600 nM | 1950 nM | 1900 nM |  |
| COc1cccc2c1C(=O)c1c(O)c3c(c(O)c1C2=O)C[C@@](O)(C(=O)CO)C[C@@H]3O[C@H]1C[C@H](N)[C@H](O)[C@H](C)O1 [DOXORUBICIN] | 140 nM | 170 nM |  |  |  | 160 nM | 170 nM | 140 nM |  | 100 nM | 170 nM | 170 nM |  |
